Consider three compounds from ChEMBL document CHEMBL3272036, “Reactions of 2-acyloxyisobutyryl halides with nucleosides. Synthesis and biological evaluation of some 3"-acyl and 3',5'-diacyl derivatives of 1-beta-D-arabinofuranosylcytosine” (J Med Chem, 1976).

The subject of one test is HeLa. Put plainly: Cytotoxicity against human HeLa cells after 48 hrs by Coulter counter analysis. It counts as functional. The note with it: read-out: ED50 (the source's name).
Test [1] concerns L1210. Put plainly: Antitumor activity against mouse L1210 cells allografted in BDF1 mouse assessed as increase in life span at 100 mg/kg, ip administered as single dose relative to vehicle-treated control. The format is functional. Particulars: route intraperitoneal. In outline: (§1)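 Single intraperitoneal injection given 24 h after the leukemic cells were introduced, at 100, 200, 500 or 1000 mg/kg. Read-out is % increase in life span (ILS), with the count of 30-day survivors per group recorded (group sizes 7–8 mice).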

For the next test, the system named is Vaccinia virus. Put plainly: Antiviral activity against Vaccinia virus IHD infected in African green monkey BGM cells assessed as plaque reduction measured on day 5 by disk diffusion assay. It counts as functional. The note with it: Orthopoxvirus vaccinia, 120 h, read-out: ED50 (the source's name).
For test [2], the system named is L1210. Put plainly: Antitumor activity against mouse L1210 cells allografted in BDF1 mouse assessed as increase in life span at 200 mg/kg, ip administered as single dose relative to vehicle-treated control. The note with it: route intraperitoneal. It counts as functional. The procedure, abridged: as §1
The next test deals with Herpesviridae sp. Put plainly: Antiviral activity against Herpes Simplex virus HF infected in African green monkey BGM cells assessed as plaque reduction measured on day 5 by disk diffusion assay. The format is functional. The note with it: 120 h, read-out: ED50 (the source's name).
Test [3] relates to L1210. Put plainly: Antitumor activity against mouse L1210 cells allografted in BDF1 mouse assessed as survival at 1000 mg/kg, ip administered as single dose measured on day 30 relative to vehicle-treated control. It counts as functional, organism-based. Further details: dose 1000 mg/kg. The procedure, abridged: (§2)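 Leukemic L1210 cells were introduced into mice. Each compound was then given as a single intraperitoneal injection 24 h later. Activity is expressed as % increase in life span (ILS), with the count of 30-day survivors per group. Doses tested were 100, 200, 500 and 1000 mg/kg.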

Test [4] relates to L1210. Put plainly: Antitumor activity against mouse L1210 cells allografted in BDF1 mouse assessed as survival at 50 mg/kg, ip administered as single dose measured on day 30 relative to vehicle-treated control. It counts as functional, organism-based. Details: dose 50 mg/kg.
In test [5] the test system is L1210. Put plainly: Antitumor activity against mouse L1210 cells allografted in BDF1 mouse assessed as increase in life span at 1000 mg/kg, ip administered as single dose relative to vehicle-treated control. The format is functional. Particulars: route intraperitoneal. The procedure, abridged: as §1
The subject of test [6] is L1210. Put plainly: Antitumor activity against mouse L1210 cells allografted in BDF1 mouse assessed as survival at 200 mg/kg, ip administered as single dose measured on day 30 relative to vehicle-treated control. The format is functional, organism-based. Further details: dose 200 mg/kg. In outline: as §2

≈ marks a conversion by molar mass, not a printed value. Calls of active or inactive are those of the source. The calls are words filed in the database; no cut-off is given here.

With `CCCCCCCCCCCC(=O)O[C@H]1[C@H](O)[C@H](n2ccc(N)nc2=O)O[C@@H]1CO`, the EC50 in the test with HeLa was 0.08 µg/mL (≈ 0.188 µM); in the test with Vaccinia virus, 50 nM; with Herpesviridae sp., 250 nM. Moreover, the ILS at 100 mg/kg in the test on L1210 [1] is > 258%. The ILS at 200 mg/kg in the test with L1210 [2] is > 257%. Further, the outcome in the test on L1210 [3] was inactive. Also, the result in the test with L1210 [4] was Active. The ILS at 1000 mg/kg with L1210 [5] was -28%.
`CCCCCC(=O)O[C@H]1[C@H](O)[C@H](n2ccc(N)nc2=O)O[C@@H]1CO`: the EC50 with HeLa was found to be 0.05 µg/mL (≈ 0.146 µM); in the test on Vaccinia virus, 480 nM; in the test with Herpesviridae sp., 1500 nM. For the same compound, in the test with L1210 [1], the ILS at 100 mg/kg worked out at 5%. In the test with L1210 [2], the ILS at 200 mg/kg is 21%. Besides, the result with L1210 [6] and in the test with L1210 [4] was inactive.
On to `CCCCCCCC/C=C/CCCCCCCC(=O)OC[C@H]1O[C@@H](n2ccc(N)nc2=O)[C@@H](O)[C@@H]1OC(=O)CCCCCCC/C=C/CCCCCCCC`, for which the figures for the EC50 in the test with HeLa, in the test on Vaccinia virus and in the test on Herpesviridae sp. were 2.5 µg/mL (≈ 3.24 µM), > 30000 nM and > 30000 nM, respectively. Besides, in the test with L1210 [1], the ILS at 100 mg/kg was 14%. Besides, the ILS at 200 mg/kg in the test with L1210 [2] is > 253%. For the same compound, the outcome in the test on L1210 [4] was inactive.
